Measurements of several laboratories.
Lines come from different studies, so protocols differ.

| Compound | host | medium | route | dose | notes | endpoint | result |
| --- | --- | --- | --- | --- | --- | --- | --- |
| Cc1ccc(CCC(=O)Nc2nnc(S(N)(=O)=O)s2)cc1 | male BALB/c mouse | plasma | oral | 20 mg/kg | – | MRT | 3.74 h |
| CC[C@H](C)[C@H](NC(=O)[C@H](CCC(=O)O)NC(=O)[C@H](CCC(=O)O)NC(=O)[C@@H]1CCCN1C(=O)[C@H](CO)NC(=O)[C@H](C)NC(=O)[C@H](CC(=O)O)NC(=O)[C@H](CCC(=O)O)NC(=O)[C@H](CCC(=O)O)NC(=O)[C@@H]1CCCN1C(=O)[C@H](CCCCNC(=O)COCCOCCNC(=O)COCCOCCNC(=O)CC[C@H](NC(=O)CCCCCCCCCCCCCCCCC(=O)O)C(=O)O)NC(=O)[C@H](C)NC(=O)[C@@H]1CCCN1C(=O)[C@H](C)NC(=O)CC(C)C)C(=O)N[C@@H](CCC(N)=O)C(=O)N[C@@H](CCCNC(=N)N)C(=O)N[C@@H](Cc1ccc(O)cc1)C(=O)N[C@@H](Cc1ccc(O)cc1)C(=O)N[C@H](C(=O)N[C@@H](CO)C(=O)N[C@@H](CC(C)C)C(=O)N[C@@H](CCCNC(=N)N)C(=O)N[C@@H](Cc1c[nH]cn1)C(=O)N[C@@H](Cc1ccc(O)cc1)C(=O)N[C@@H](Cc1ccc(O)cc1)C(=O)N[C@@H](CC(N)=O)C(=O)N[C@@H](Cc1c[nH]c2ccccc12)C(=O)N[C@@H](CC(C)C)C(=O)N[C@H](C(=O)N[C@@H](CCCNC(=N)N)C(=O)N[C@@H](CCC(N)=O)C(=O)N[C@@H](CCCNC(=N)N)C(=O)N[C@@H](Cc1ccc(O)cc1)C(N)=O)[C@@H](C)O)C(C)C | male NMRI mouse | plasma | subcutaneous | 30 nmol/kg | single dose | MRT | 18 h |
| OCc1nc2ccc(NCc3ccc(C(F)(F)F)cc3)cc2[nH]1 | male BALB/c mouse | plasma | intravenous | 1 mg/kg | – | MRT(0-inf) | 1.1 h |
| COC1=CC(c2ccc[nH]2)=N/C1=C\c1cc(Cc2ccc(OC(F)(F)F)cc2)c(C)[nH]1.Cl | male CD-1 mouse | plasma | oral | 40 mg/kg | single dose | MRT(0-t) | 34.4 h |
| O=C1CCC(N2Cc3cc(C4CCN(Cc5ccccc5)CC4)ccc3C2=O)C(=O)N1 (stereo not shown) | male CD-1 mouse | plasma | intravenous | 1 mg/kg | – | MRT(0-inf) | 3.34 h |
| Cc1nc2ccc(OCc3ccc(C(F)(F)F)cc3)cc2[nH]1 | male BALB/c mouse | plasma | oral | 10 mg/kg | – | MRT(0-inf) | 4.04 h |
| CCOC(=O)c1c(NC(=O)CNC(C)C)sc2c1CCCCC2 | male mouse | plasma | intraperitoneal | 5 mg/kg | single dose | MRT(0-inf) | 1.79 h |
| COC1=CC(c2ccc[nH]2)=N/C1=C\c1[nH]c(Cc2ccc(OC(F)(F)F)cc2)cc1Cc1ccc(OC(F)(F)F)cc1 | male CD-1 mouse | liver | oral | 40 mg/kg | single dose | MRT(0-t) | 22.2 h |
| C[C@@H]1COCCN1c1cc(=O)n2c(n1)N(Cc1cncc(Cl)c1)[C@H](C(F)(F)F)CC2 | C57BL/6 mouse | plasma | intraperitoneal | 10 mg/kg | single dose | MRT(0-t) | 0.45 h |
| CCOC(=O)C1=C(CN2CCC[C@@H]2C(=O)Nc2ccc(B(O)O)cc2)NC(c2nccs2)=N[C@H]1c1ccc(F)cc1Br | CD-1 mouse | plasma | oral | 10 mg/kg | – | MRT(0-inf) | 1 h |
